PAD4 inh – inhibitors of human PAD4; Q9UM07; recombinant PAD4, RCA probe fluorescence polarization; AID 485272; inhibition, % at 6.36 µM; 0.41% of 330,000 active;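 active means percent inhibition above a cutoff equal to the mean of all tested compounds plus 3 SD, cut at about 15% in these data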;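 further: 0% = PAD4 with RCA probe and DMSO and 100% = probe without PAD4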
TDP2 absorb – TDP2 (human) inhibition, absorbance primary screen. O95551. 0.34% of 370,000 active. recombinant TDP2, T5PNP hydrolysis, p-nitrophenol absorbance 415 nm. inhibition, % at 12.8 µM. AID 720702;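 active means inhibition above the mean of all tested compounds plus 3 SD, set per campaign, cut at about 25% in these data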;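 further: 0% = DMSO with enzyme and 100% = buffer with substrate but no TDP2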
Target sequence (O95551 whole entry, looked up): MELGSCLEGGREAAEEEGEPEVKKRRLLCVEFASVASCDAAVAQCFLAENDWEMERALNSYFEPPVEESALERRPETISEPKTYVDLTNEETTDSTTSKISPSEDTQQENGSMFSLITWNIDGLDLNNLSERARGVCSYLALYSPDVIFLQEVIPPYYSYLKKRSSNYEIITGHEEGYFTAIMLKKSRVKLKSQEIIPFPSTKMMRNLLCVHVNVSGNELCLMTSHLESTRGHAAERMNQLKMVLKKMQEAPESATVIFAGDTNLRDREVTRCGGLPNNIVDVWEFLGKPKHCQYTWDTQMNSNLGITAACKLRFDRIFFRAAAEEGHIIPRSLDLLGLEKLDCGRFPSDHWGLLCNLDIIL
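Assay system: Recombinant human TDP2 | Quantity: 120 nM TDP2 per well | Incubation: 2 h at 37 °C | Signal: Epi absorbance | Evaluation: Percent inhibition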
GSTO1 inh – blocks human GSTO1 in RBBP9 counter-screen | recombinant GSTO1, activity-based probe fluorescence polarization | inhibition, % at 5.96 µM | 1.1% of 300,000 active | AID 1974;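 active means inhibition above the campaign mean inhibition plus 3 SD, cut at about 35% in these data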;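 further: 0% = GSTO1-1 with DMSO and 100% = wells lacking GSTO1-1 enzyme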
UCH37 inh – human UCH37 deubiquitinating enzyme inhibition. Q9Y5K5. purified proteasome/UCH37, Ub-AMC cleavage fluorescence. inhibition, % (test concentration not listed). 0.33% of 330,000 active;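 active means mean inhibition over replicate wells above about 20%, limit read from the data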;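 further: 0% = compound-free wells with enzyme and 100% = wells lacking proteasome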
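Signal – fluorescence, ex 355 nm, em 460 nm · System – Proteasome-bound UCH37 · Input – 0.15 nM proteasome as dispensed · Timing – 30 min preincubation with enzyme, 25 min cleavage at room temperature · Read-out basis – percent inhibition of cleavage signal versus uninhibited and no-proteasome wells · Medium – Tris-HCl pH 7.4 with ATP-MgCl2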
CTSL1 counter – counter-screen for PFM18AAP inhibitors: inhibitors of F. hepatica cathepsin L1 | 0.49% of 300,000 active | inhibition, % at 5.96 µM | recombinant F. hepatica cathepsin L1, Z-Leu-Arg-MCA fluorescence | AID 1906;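 active means inhibition above the mean of all tested compounds plus 3 SD, set per screening campaign, cut at about 17% in these data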;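 further: 0% = plate median of test compound wells and 100% = 1 µM Z-Phe-Ala-diazomethylketone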
HKDC1 inhibitor – blocks human hexokinase HKDC1 activity; recombinant HKDC1, G6PDH/diaphorase resazurin coupled fluorescence; inhibition, % at 20 µM; Q2TB90; 0.16% of 340,000 active; AID 493160;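 active means inhibition above about 35% when tested at 20 µM, limit read from the data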;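 further: plate controls were DMSO wells with enzyme for no effect and DMSO wells lacking enzyme for full effect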
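Assay system: recombinant HKDC1 hexokinase; detection: coupled resazurin fluorescence, excitation 525 nm, emission 613 nm; benchmarks: DMSO-plus-enzyme-mix negative control, buffer-substituted positive control; compound dosing: single 20 µM dose; schedule: 90 min at room temperature in dark; also added: glucose plus 1 mM ATP as hexokinase substrates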
UCH37 reconfirm – UCH37 Ub-AMC cleavage inhibition, confirmed; shares compounds with UCH37 inh; Proteasome-bound UCH37, Ub-AMC cleavage fluorescence; inhibition, % at 20 µM; 27% of 480 active;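 active means average inhibition over replicates above about 50%, so the earlier screening hit is confirmed, limit read from the data; inactive means the rest, counted as false positives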;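 further: based on cleavage rate fitted by regression over a 30 min kinetic read; 0% = proteasome plus Ub-AMC and 100% = Ub-AMC without proteasome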
An asterisk follows results filed as active; x = no result given. Compounds with a hit are over-represented: about 1.6% of the library has one in this group of screens.

SMILES	PAD4 inh	TDP2 absorb	GSTO1 inh	UCH37 inh	CTSL1 counter	HKDC1 inhibitor	UCH37 reconfirm
O=C(NN=Cc1cc([N+](=O)[O-])ccc1O)/C(=C\c1cccs1)NC(=O)c1ccccc1	x	x	x	0	x	x	x
CN(C[C@H](c1ccccc1)N(C[C@H](Cc1ccccc1)N(CCc1ccccc1)N=O)N=O)N=O	3	1	1	37*	4	2	9
CCN(CC)c1ccc(C=NNC(=O)c2ccco2)cc1	x	x	x	-10	x	x	x
COc1ccc(NS(=O)(=O)c2cccc(C(=O)OCC(=O)c3c(N)n(C)c(=O)n(C)c3=O)c2)cc1	-7	4	x	4	x	2	x
C(C#CCCCCCCCCC[n+]1ccccc1)#CCCCCCCCCC[n+]1ccccc1	-3	-6	5	34*	-11	0	69*
COc1ccc(NC(=S)NC(=NCS(=O)(=O)c2ccccc2)c2ccccc2)cc1	x	x	x	5	x	x	x
CCN1C(=O)C2(C(C(=O)c3ccc(C)o3)=C(O)C(=O)N2CCCN2CCOCC2)c2ccccc21 (centres undefined)	-5	1	-7	46*	1	0	20
COc1ccc(-n2nc(C(=O)NCC(=O)NCCC3=CCCCC3)c3ccccc3c2=O)cc1OC	-1	2	8	36*	4	9	54*
O=C(Nc1ccc(Cl)c(C(F)(F)F)c1)c1ccncc1	-2	-2	6	2	3	1	x
CC(C)c1ccc(NC(=O)C2CC(=O)N=C(N)S2)cc1 (centres undefined)	4	12	3	26*	0	8	55*
CSc1nnc(NC(=O)c2cc(=O)c3cc(C)cc(C)c3o2)s1	1	8	0	34*	5	5	9
CC(C)[C@@H](C(=O)OCC(=O)Nc1ccc2c(c1)OCO2)N1C(=O)c2ccccc2C1=O	1	-2	7	3	-1	-2	x
NC(=O)/C(=C/c1ccco1)NC(=O)/C=C/c1ccccc1	-4	-1	15	8	5	-1	x
CN(C)c1ccc(C(C(=O)NC2CCCCC2)N(Cc2ccco2)C(=O)c2snc(C(N)=O)c2N)cc1 (centres undefined)	-3	-15	3	68*	-3	0	-21
COc1ccc2nc(NC(=O)CSC3=NCCS3)sc2c1	13	2	-14	1	0	-1	x
CCn1nc(C)c(C=NNC(=S)Nc2ccc(Cl)cc2Cl)c1C	x	x	x	0	x	x	x
COC(=O)C1SCC2C(=O)N(Cc3ccc(Cl)c(Cl)c3)CC(=O)N21 (centres undefined)	-2	3	-2	29*	2	-11	21
Cc1cc(C)nc(NN=Cc2cc3c(cc2[N+](=O)[O-])OCO3)n1	x	x	x	5	x	x	x
N#C/C(=N/Nc1ccc(S(=O)(=O)N2CCOCC2)cc1)C(N)=O	2	13	4	x	5	12	x
COc1ccc(C=NNC(=S)Nc2ccccc2)cc1	x	x	x	5	x	x	x
CCN(CC)C(=O)COc1ccc(C(C)=NNC(=O)c2ccccc2-n2cccc2)cc1	x	x	x	0	x	x	x
Cc1ccc(OCC(=O)NNC(=O)c2ccc3c(=O)n4c(nc3c2)CCC4)cc1	-7	-1	-13	-10	-13	3	x
COc1ncccc1C(=O)Nc1c(-c2ccccc2)[nH][nH]c1=O	x	15	x	x	x	x	x
Cc1cc(C)nc(SCC(=O)NC2=NC(=O)C(C)S2)n1 (centres undefined)	2	4	1	4	4	12	x
CCN1/C(=C/C(C)=C/c2sc3ccccc3[n+]2CC)Sc2ccccc21	-144	-9	-362	28*	0	-2	22
CC1CC(=O)C(C2c3ccccc3CCN2C(=O)CCl)C(=O)C1 (centres undefined)	-8	10	5	4	0	17	x
COCCn1c(COc2ccc(C)cc2)nc2ccccc21	-3	-14	5	36*	0	-8	3
Cc1ccsc1C=NNC(=O)CSCc1ccc(Cl)cc1	x	x	x	1	x	x	x

Screening data: PubChem, several laboratories
